According to ChEMBL document CHEMBL4602651, “Development of selective mono or dual PROTAC degrader probe of CDK isoforms” (Eur J Med Chem, 2020):
Blank lines part the entries; values can stand above or below the compound they belong to. Active and inactive are the calls of the source. The rule behind the calls is not given here.

Legend:
[1] = biological target: T1, Protein cereblon/Cyclin-dependent kinase 9 (Homo sapiens) (UniProt P50750+Q96SW2); test: Protac activity at CRBN/CDK9 in AR-negative human PC3 cells assessed as induction of CDK9 protein degradation at 30 uM after 12 hrs by Western blot analysis; type: cell-based; conditions: PC-3
T1 sequence (P50750 whole entry, looked up): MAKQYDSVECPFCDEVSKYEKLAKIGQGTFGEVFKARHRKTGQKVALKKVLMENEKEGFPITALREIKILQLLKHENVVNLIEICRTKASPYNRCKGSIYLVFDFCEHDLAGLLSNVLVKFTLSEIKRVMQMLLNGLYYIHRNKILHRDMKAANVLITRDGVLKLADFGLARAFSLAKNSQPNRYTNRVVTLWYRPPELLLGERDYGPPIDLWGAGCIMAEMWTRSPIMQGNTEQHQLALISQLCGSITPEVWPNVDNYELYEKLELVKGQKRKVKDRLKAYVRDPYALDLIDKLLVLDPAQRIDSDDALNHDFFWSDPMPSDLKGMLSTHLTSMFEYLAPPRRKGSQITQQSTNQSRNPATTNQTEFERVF
T1 sequence (Q96SW2 whole entry, looked up): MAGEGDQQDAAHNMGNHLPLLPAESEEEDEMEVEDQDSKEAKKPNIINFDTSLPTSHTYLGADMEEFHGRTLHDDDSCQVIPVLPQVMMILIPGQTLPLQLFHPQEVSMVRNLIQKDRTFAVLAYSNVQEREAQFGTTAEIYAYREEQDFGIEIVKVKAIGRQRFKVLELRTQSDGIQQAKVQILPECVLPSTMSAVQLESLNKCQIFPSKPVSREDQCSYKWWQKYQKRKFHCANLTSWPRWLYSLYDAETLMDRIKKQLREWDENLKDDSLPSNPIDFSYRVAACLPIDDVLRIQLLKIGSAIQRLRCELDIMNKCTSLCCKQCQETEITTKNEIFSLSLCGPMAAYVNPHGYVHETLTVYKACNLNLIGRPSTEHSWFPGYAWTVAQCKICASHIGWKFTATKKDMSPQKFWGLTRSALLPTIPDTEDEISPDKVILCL
Outline: (§1)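 PC-3 cells (DMEM/F12 1:1, 10% FBS, 1% pen/strep, 37 °C, 5% CO2) plated at 5 × 10^5 per well, exposed to compound for 12 h. RIPA lysates with protease inhibitors; 50 µg total protein run on 10% SDS-PAGE, transferred to PVDF, blocked in 5% milk/TBS-T. Probed with anti-CDK9 (1/1000), β-tubulin loading control, HRP secondary, chemiluminescence; bands scored as degradation detected or not.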

[2] = biological target: T1, Protein cereblon/Cyclin-dependent kinase 9 (Homo sapiens); test: Protac activity at CRBN/CDK9 in AR-negative human PC3 cells assessed as induction of CDK9 protein degradation at 50 nM after 12 hrs by Western blot analysis; type: cell-based; conditions: PC-3; outline: as §1
[3] = biological target: T1, Protein cereblon/Cyclin-dependent kinase 9 (Homo sapiens); test: Protac activity at CRBN/CDK9 in AR-negative human PC3 cells assessed as induction of CDK9 protein degradation at 1 uM after 12 hrs by Western blot analysis; type: cell-based; conditions: PC-3; outline: as §1
PC-3 [4] = test: Antiproliferative activity against AR-negative human PC3 cells assessed as reduction in cell viability after 5 days by CCK8 assay; type: functional, cell-based; conditions: PC-3, 120 h
Outline: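 Cells seeded at 3 × 10^3 per well for 24 h, then dosed in 10-point, 3-fold serial dilution from 10 µM. CCK-8 added after 5 days, 4 h at 37 °C, absorbance at 450 nm. IC50 averaged from three separate determinations (at least two independent runs, duplicate wells). PC-3 grown in DMEM/F12 (1:1), LO2 in RPMI 1640, both with 10% FBS.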

[5] = biological target: Protein cereblon/Cyclin-dependent kinase 2 (Homo sapiens) (UniProt P24941+Q96SW2); test: Protac activity at CRBN/CDK2 in AR-negative human PC3 cells assessed as induction of CDK2 protein degradation at 50 nM after 12 hrs by Western blot analysis; type: cell-based; conditions: PC-3
Outline: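 PC-3 cells (5 × 10^5 per well) treated 12 h at single concentrations (50 nM, 500 nM, 1, 5 or 30 µM). RIPA lysates (50 µg) run on 10% SDS-PAGE and immunoblotted for CDK2, CDK5, CDK9 with β-tubulin loading control, then detected by chemiluminescence. Band intensities quantified densitometrically.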

[6] = biological target: T2, Protein cereblon/Cyclin-dependent kinase 2/Cyclin-dependent kinase 9 (Homo sapiens, UniProt P24941+P50750+Q96SW2); test: Protac activity at CRBN/CDK2/CDK9 in AR-negative human PC3 cells assessed as CDK9 degradation at 10 to 10^4 nM after 12 hrs by Western blot analysis; type: cell-based; conditions: PC-3
[7] = biological target: T2, Protein cereblon/Cyclin-dependent kinase 2/Cyclin-dependent kinase 9; test: Protac activity at CRBN/CDK2/CDK9 in AR-negative human PC3 cells assessed as CDK2 degradation at 10 to 10^4 nM after 12 hrs by Western blot analysis; type: cell-based; conditions: PC-3
[8] = biological target: T2, Protein cereblon/Cyclin-dependent kinase 2/Cyclin-dependent kinase 9; test: Protac activity at CRBN/CDK2/CDK9 in AR-negative human PC3 cells assessed as CDK9 degradation at 10^-1 to 10^3 nM after 12 hrs by Western blot analysis; type: cell-based; conditions: PC-3
[9] = biological target: T2, Protein cereblon/Cyclin-dependent kinase 2/Cyclin-dependent kinase 9; test: Protac activity at CRBN/CDK2/CDK9 in AR-negative human PC3 cells assessed as CDK2 degradation at 10^-1 to 10^3 nM after 12 hrs by Western blot analysis; type: cell-based; conditions: PC-3
PC-3 [10] = test: Induction of cell cycle arrest in human PC3 cells assessed as accumulation at S phase at 3 uM after 48 hrs by propidium iodide staining based flow cytometry (reference value: 17.96%); type: functional
PC-3 [11] = test: Induction of cell cycle arrest in human PC3 cells assessed as accumulation at G2/M phase at 3 uM after 48 hrs by propidium iodide staining based flow cytometry (reference value: 22.24%); type: functional
PC-3 [12] = test: Induction of cell cycle arrest in human PC3 cells assessed as accumulation at G0/G1 phase at 3 uM after 48 hrs by propidium iodide staining based flow cytometry (reference value: 59.80%); type: functional
[13] = biological target: T2, Protein cereblon/Cyclin-dependent kinase 2/Cyclin-dependent kinase 9; test: Protac activity at CRBN/CDK2/CDK9 in AR-negative human PC3 cells assessed as induction of CDK9 protein degradation after 24 hrs by Western blot analysis; type: cell-based; conditions: PC-3
Outline: (§2)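 PC-3 cells exposed to a degrader concentration series, then immunoblotted for CDK2 and CDK9 versus β-tubulin. The figure legend gives 24 h exposure. DC50 taken as mean of 2 determinations from densitometry.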

[14] = biological target: T2, Protein cereblon/Cyclin-dependent kinase 2/Cyclin-dependent kinase 9; test: Protac activity at CRBN/CDK2/CDK9 in AR-negative human PC3 cells assessed as induction of CDK2 protein degradation after 24 hrs by Western blot analysis; type: cell-based; conditions: PC-3; outline: as §2

Compound: CN1C(=O)CCC(N2C(=O)c3cccc(NCCNC(=O)CCC(=O)N4CCN(Cc5ccc(NC(=O)c6n[nH]cc6Nc6ncnc7[nH]ccc67)cc5)CC4)c3C2=O)C1=O (stereo unspecified)
Activity [6]: inactive
Activity [7]: inactive

Compound: O=C(CCC(=O)N1CCC(NC(=O)c2n[nH]cc2NC(=O)c2c(Cl)cccc2Cl)CC1)NCCCCCCNc1cccc2c1C(=O)N(C1CCC(=O)NC1=O)C2=O (stereo unspecified)
IC50 (PC-3 [4]): 14.6 µM

Compound: O=C(CCC(=O)N1CCN(Cc2ccc(NC(=O)c3n[nH]cc3Nc3ncnc4[nH]ccc34)cc2)CC1)NCCNc1ccc2c(c1)C(=O)N(C1CCC(=O)NC1=O)C2=O (stereo unspecified)
Activity [8]: Active
Activity [9]: Active

Compound: O=C(CCC(=O)N1CCN(Cc2ccc(NC(=O)c3n[nH]cc3Nc3ncnc4[nH]ccc34)cc2)CC1)NCCCCNC(=O)COc1cccc2c1C(=O)N(C1CCC(=O)NC1=O)C2=O (stereo unspecified)
Activity [13]: inactive
Activity [14]: inactive
IC50 (PC-3 [4]): 13.4 µM

Compound: O=C(CCC(=O)N1CCN(Cc2ccc(NC(=O)c3n[nH]cc3Nc3ncnc4[nH]ccc34)cc2)CC1)NCCNc1cccc2c1CN(C1CCC(=O)NC1=O)C2=O (stereo unspecified)
Activity [8]: Active
Activity [9]: Active

Compound: O=C(CCC(=O)N1CCN(Cc2ccc(NC(=O)c3n[nH]cc3Nc3ncnc4[nH]ccc34)cc2)CC1)NCCCOCCOCCOCCCNC(=O)COc1cccc2c1C(=O)N(C1CCC(=O)NC1=O)C2=O (stereo unspecified)
Activity [13]: inactive
Activity [14]: inactive
IC50 (PC-3 [4]): 18.3 µM

Continued, in another order:

Activity [1]: Active
Activity [2]: Active
Activity [3]: Active
IC50 (PC-3 [4]): 3.54 µM
Activity [5]: Active
Compound: O=C(COc1cccc2c1C(=O)N(C1CCC(=O)NC1=O)C2=O)NCCOCCOCC(=O)N1CCN(Cc2ccc(NC(=O)c3n[nH]cc3Nc3ncnc4[nH]ccc34)cc2)CC1 (stereo unspecified)

IC50 (PC-3 [4]): 2.02 µM
Compound: O=C(CCC(=O)N1CCC(NC(=O)c2n[nH]cc2NC(=O)c2c(Cl)cccc2Cl)CC1)NCCCOCCOCCOCCCNC(=O)COc1cccc2c1C(=O)N(C1CCC(=O)NC1=O)C2=O (stereo unspecified)

Activity [1]: Active
Activity [2]: Active
Activity [3]: Active
IC50 (PC-3 [4]): 3.6 µM
Activity [5]: Active
Compound: O=C(CCC(=O)N1CCN(Cc2ccc(NC(=O)c3n[nH]cc3Nc3ncnc4[nH]ccc34)cc2)CC1)NCCCCCCNc1cccc2c1C(=O)N(C1CCC(=O)NC1=O)C2=O (stereo unspecified)

IC50 (PC-3 [4]): 0.69 µM
Compound: CN1CCN(Cc2ccc(NC(=O)c3n[nH]cc3Nc3ncnc4[nH]ccc34)cc2)CC1
Activity (PC-3 [10]): 16.52%
Activity (PC-3 [11]): 37.9%
Activity (PC-3 [12]): 45.58%

Activity [1]: Active
Activity [3]: Active
IC50 (PC-3 [4]): 8.03 µM
Compound: O=C(CCC(=O)N1CCN(Cc2ccc(NC(=O)c3n[nH]cc3Nc3ncnc4[nH]ccc34)cc2)CC1)NCCNC(=O)COc1cccc2c1C(=O)N(C1CCC(=O)NC1=O)C2=O (stereo unspecified)
